{"source": "paper PMC3776988", "about": "(British Journal of Cancer, 2013)", "key": {"[1]": {"test_system": "patients with metastatic/advanced melanoma", "conditions": "cited from earlier work"}, "[2]": {"test_system": "patients", "conditions": "plitidepsin 1-h weekly schedule; ref Izquierdo et al, 2008; cited from earlier work"}, "[3]": {"test_system": "patients with advanced malignant melanoma", "experiment": "Phase II stage toxicity", "assay_type": "in vivo, human", "conditions": "single-agent plitidepsin 3.2 mg m^−2", "in_short": "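Previously untreated adults with advanced melanoma (ECOG PS ⩽2) were randomised without stratification to plitidepsin 3.2 mg m−2 as a 1-h i.v. infusion on days 1, 8 and 15 q4wk. Day-1 dosing could be delayed up to 2 weeks, and day-8/15 doses were skipped if retreatment criteria were unmet. Up to two dose reductions were allowed. Patients receiving ⩾1 infusion were evaluable; AEs were graded by NCI-CTCAE v.3.0.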"}}, "note": "Starred links: 1 amine or outer side, 2 acyl side, 3 side chain; linkers in the order of their positions; H or OH if unused. Positions of bridges follow the written chain, without caps; N, C: chain ends. Non-standard residues stand in square brackets, D forms with d. Residues, ends and D or L forms follow the SMILES beside them. *: point of attachment. X1 = CC[C@H](C)[C@@H](N[*:1])[C@@H](O)CC(=O)O[C@H](C(=O)[C@H](C)C(=O)[*:2])C(C)C; NMeY = CN[C@@H](Cc1ccc(O)cc1)C(=O)O; dNMeL = CN[C@H](CC(C)C)C(=O)O; Pyruvoyl = CC(=O)C(=O)*", "data": [{"smiles": "CN(C)/N=N/c1[nH]cnc1C(N)=O", "note": "[DTIC, Dacarbazine]", "values": [{"measurement": "Responses to single-agent DTIC, % of patients", "setting": "[1]; generally short lived, ref Falkson et al, 1998, Chapman et al, 1999, Chiarion Sileni et al, 2001, Avril et al, 2004, Bedikian et al, 2006, Schadendorf et al, 2006, Patel et al, 2011", "value": "6–15%"}, {"measurement": "Response rates reported for single-agent DTIC", "setting": "[1]; reported range", "value": "5–15%"}]}, {"smiles": "CC[C@H](C)[C@H]1NC(=O)[C@@H](NC(=O)[C@@H](CC(C)C)N(C)C(=O)[C@@H]2CCCN2C(=O)C(C)=O)[C@@H](C)OC(=O)[C@H](Cc2ccc(OC)cc2)N(C)C(=O)[C@@H]2CCCN2C(=O)[C@H](CC(C)C)NC(=O)[C@@H](C)C(=O)[C@H](C(C)C)OC(=O)C[C@@H]1O", "note": "[Plitidepsin, plitidepsin] (Pyruvoyl-P[dNMeL]T[X1]LP[NMeY](Me); ester 3-C)", "values": [{"measurement": "Single-agent RD", "setting": "[2]", "value": 3.2, "unit": "mg m^−2"}, {"measurement": "Febrile neutropenia", "setting": "[3]", "value": "no cases"}, {"measurement": "Grade 3 ALT increases, % of patients", "setting": "[3]", "value": 10, "unit": "%"}, {"measurement": "Omissions because of treatment-related transaminase increases", "setting": "[3]", "value": 25, "unit": "%"}, {"measurement": "Patients who skipped at least one plitidepsin infusion", "setting": "[3]", "value": 47, "unit": "%"}]}]}
